This sample holds only a part of the variants without activity.
B1: tRNA (parent)
chain: GUUCCGUUGGCGUAAUGGUAACGCGUCUCCCUCCUAAGGAGAAGACUGCGGGUUCGAGUCCCGUACGGAACG

Variants of: B1
Experiment: yeast fitness relative to wild type (ratio to wild type); higher = fitter; tRNA-Arg(CCU), competitive growth, 37 C, YPD
Method in brief: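 Gene amplicons from the start population and from each of six end populations were read by 100-nucleotide paired-end sequencing. Those end populations came from pooled Saccharomyces cerevisiae strains carrying tRNA-Arg(CCU) gene variants at the native locus, competed in YPD at 37°C for 24 hours. Fitness relative to wild type was worked out from changes in genotype frequencies. Genotypes needed ≥ 100 starting reads, and estimates < 0.5 were set to 0.5.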

First: C4G C29A C60U C61G
Second: G12A A43U
The yeast fitness of the first is lower: ≤ 0.5 for the first, 0.889 for the second.

First: G6A A15C C22G C33U U59G C62G
Second: U3G G12A C27A C29G U53A C60A A69C
The yeast fitness of the first is higher: 0.634 for the first, ≤ 0.5 for the second.

G12A C24G A36G A65U and C29A C62U G68A cannot be ordered by yeast fitness: ≤ 0.5 for the first, ≤ 0.5 for the second.

Compared with C22A C55U A65U, A37C A42U C49A A65U is higher in yeast fitness: ≤ 0.5 for the first, 0.609 for the second.

First: A14C A15C C27U C29A C34G G50C
Second: C11A U32G C61A
The yeast fitness of the first is higher: 0.597 for the first, 0.58 for the second.

Compared with G9A A15G A42C C62U, C11U C31U G58C is higher in yeast fitness: ≤ 0.5 for the first, 0.643 for the second.

First: A14U G23A U64A C66A
Second: U28A A36U
The yeast fitness of the first is lower: ≤ 0.5 for the first, 0.564 for the second.

U3A G9C G39A C55U A70C and A15C C24A C46A A57C A69U cannot be ordered by yeast fitness: ≤ 0.5 for the first, ≤ 0.5 for the second.

Compared with C4A A15G C33U C62U, C11U C66U is higher in yeast fitness: ≤ 0.5 for the first, 0.931 for the second.

Going from C4U C11G C49U C61A to C31U A36U, the yeast fitness rises from ≤ 0.5 to 0.591.

Going from C11U G48A C55A G58C to U13A A15G C27U, the yeast fitness rises from ≤ 0.5 to 0.601.

First: A37U A42G A45U
Second: A14U G18A A21U A42G G68A
The yeast fitness of the first is higher: 0.592 for the first, ≤ 0.5 for the second.

C5G A20G C22G C29G and U13A U19A C34U A42C A43U cannot be ordered by yeast fitness: ≤ 0.5 for the first, ≤ 0.5 for the second.

First: C4A C49U A69C
Second: A14U A21G A70C
The yeast fitness of the first is higher: 0.555 for the first, 0.543 for the second.

Going from C24U U32C A69U to C5U U26A C33G C46U C55G C66A, the yeast fitness falls from 0.818 to 0.539.

G23A C30U C49A A57U A70C and C4G G23C C61U cannot be ordered by yeast fitness: ≤ 0.5 for the first, ≤ 0.5 for the second.

Compared with C11U A40U, A20U U64C is higher in yeast fitness: 0.787 for the first, 0.902 for the second.

Going from G38A A45C A69U to U28A C61G C62G, the yeast fitness falls from 0.684 to 0.533.

Compared with U16A C61G, C5A C11G C33A G38A C46G A70U is lower in yeast fitness: 0.631 for the first, ≤ 0.5 for the second.

A14G U32A C62U and G17A G38A C49A U54A cannot be ordered by yeast fitness: ≤ 0.5 for the first, ≤ 0.5 for the second.

A20G C29U G38A G48C C62G and C5G G17C G38C G52A cannot be ordered by yeast fitness: ≤ 0.5 for the first, ≤ 0.5 for the second.

First: A21G C27A G67C
Second: C11A G52C C61G
The yeast fitness of the first is lower: ≤ 0.5 for the first, 0.618 for the second.

Going from U28A A40G G51C U54A G58C C66U to G10U A14U G44C, the yeast fitness rises from ≤ 0.5 to 0.646.

C27G A42G U64C and U2A U54A A65U cannot be ordered by yeast fitness: ≤ 0.5 for the first, ≤ 0.5 for the second.

U2G U13G U16C and C30A G56U A65G C66U cannot be ordered by yeast fitness: ≤ 0.5 for the first, ≤ 0.5 for the second.

C24A C29U G50A and A14U C24G G41A G44A U53A C66U G68C cannot be ordered by yeast fitness: ≤ 0.5 for the first, ≤ 0.5 for the second.

G10C G12A A15G A36U C46U and C24A C27A A42G A69U cannot be ordered by yeast fitness: ≤ 0.5 for the first, ≤ 0.5 for the second.

Going from C29G G68A to G6A C11U C22U, the yeast fitness falls from 0.595 to 0.566.

Compared with G18A C33U A42G, U13C U32G G39C G52C is lower in yeast fitness: 0.54 for the first, ≤ 0.5 for the second.

Compared with C29A U35C G50A, C4G C46G A69U is higher in yeast fitness: ≤ 0.5 for the first, 0.721 for the second.

Going from C22A C66U to U26A U59A, the yeast fitness falls from 0.982 to 0.822.

Compared with C4U A37U C49U, U3C G17A C29U C33U C60G is lower in yeast fitness: 0.563 for the first, ≤ 0.5 for the second.

U19C U28A C55G and C5A A20U C31G C61U cannot be ordered by yeast fitness: ≤ 0.5 for the first, ≤ 0.5 for the second.

First: G10A C30U C34U A42G A57C
Second: U3C C30A A69U
The yeast fitness of the first is lower: ≤ 0.5 for the first, 0.745 for the second.

Compared with C5U U28C, C11U C62U A69C is lower in yeast fitness: 0.976 for the first, 0.842 for the second.

C22G C29G A43G G63U and G6C U7C G9C C49U cannot be ordered by yeast fitness: ≤ 0.5 for the first, ≤ 0.5 for the second.

First: A15G A45U A70G
Second: C24G A36U A43U U64C
The yeast fitness of the first is higher: 0.617 for the first, ≤ 0.5 for the second.

C30G A40G A45G G52C A57C C60U A70C and C5U A37C U54A cannot be ordered by yeast fitness: ≤ 0.5 for the first, ≤ 0.5 for the second.

Going from A15U G17A to U7A A45C U47A G68A, the yeast fitness falls from 0.707 to ≤ 0.5.

First: C30A G39C
Second: C5G C30A A36G C61A
The yeast fitness of the first is higher: 0.656 for the first, 0.592 for the second.

Going from G25C U35C to C5U C30A A42U, the yeast fitness falls from 0.862 to 0.59.

A37G A45C C61G and U7C G18A G50A U64A cannot be ordered by yeast fitness: ≤ 0.5 for the first, ≤ 0.5 for the second.

A21U C34G C60G and A15U C27G U59C cannot be ordered by yeast fitness: ≤ 0.5 for the first, ≤ 0.5 for the second.

Compared with C11U C22G A57G, U8A G18C U19C A20C A36G U64A G67C is lower in yeast fitness: 0.586 for the first, ≤ 0.5 for the second.

Compared with C5A G17A A42G U64A, A42G A69G is higher in yeast fitness: 0.606 for the first, 0.749 for the second.

First: A43C C49A C66A
Second: G10A A20U
The yeast fitness of the first is lower: ≤ 0.5 for the first, 0.786 for the second.

A15G U32A G38A A69U and A14U C24G A36G G68U cannot be ordered by yeast fitness: ≤ 0.5 for the first, ≤ 0.5 for the second.

C24A A36U A37C and U2G A37C C49G C62A cannot be ordered by yeast fitness: ≤ 0.5 for the first, ≤ 0.5 for the second.

Going from C22U A45C to U16C C27G C60G, the yeast fitness falls from 0.75 to 0.603.

Compared with A14G A21C C29A, G23A G50A is higher in yeast fitness: 0.586 for the first, 0.819 for the second.

A14G U47A A69C and U7A G18C U35C A70U cannot be ordered by yeast fitness: ≤ 0.5 for the first, ≤ 0.5 for the second.

Compared with U26A G44C A65G, C31A C34G A43C U47C C61U is lower in yeast fitness: 0.573 for the first, ≤ 0.5 for the second.

Going from U32A A37C C55G to U3A C31U U53A, the yeast fitness rises from 0.503 to 0.518.

Compared with A14G G68C, C5U C34A G39C G52A G58A is lower in yeast fitness: 0.78 for the first, ≤ 0.5 for the second.

U2A U16G G50C C55U C60G A69G and U8A C22G G25A C27A C33U A57C G68C cannot be ordered by yeast fitness: ≤ 0.5 for the first, ≤ 0.5 for the second.

Going from A21C G23A C24U C31U C49U G67A to C11U C31U G41A, the yeast fitness rises from ≤ 0.5 to 0.714.

Compared with A20U G67U, A37C G52C is lower in yeast fitness: 0.681 for the first, 0.537 for the second.

C5U C11G U32A U35G C55A C61G and G25C A40U A42C G52A U64C C66U cannot be ordered by yeast fitness: ≤ 0.5 for the first, ≤ 0.5 for the second.

Going from G48C G56C to C33U G50A, the yeast fitness falls from 0.7 to 0.626.

U13G C49G G50C C60G C62A and C11A A20C C29U U47C A70U cannot be ordered by yeast fitness: ≤ 0.5 for the first, ≤ 0.5 for the second.

C4U G10A G12A A42U and G10A C30A C55A G58A cannot be ordered by yeast fitness: ≤ 0.5 for the first, ≤ 0.5 for the second.

Compared with U7C C62U A65U, U16A G23C U32C C33U is lower in yeast fitness: 0.542 for the first, ≤ 0.5 for the second.

Compared with C11U C60A, G12A A20C U54C C62U A70G is lower in yeast fitness: 0.631 for the first, ≤ 0.5 for the second.

Going from A20U A40C to C30G C31G A43G A57G, the yeast fitness falls from 0.712 to ≤ 0.5.

Going from A21U C27A G50C G52C G67C to U7C C31A U35G A42G, the yeast fitness rises from ≤ 0.5 to 0.591.

Going from C30A C62A A70G to C11A G25A U53A, the yeast fitness falls from 0.547 to ≤ 0.5.

First: C11U G38A A43C A65C
Second: C4U G12A C27G C34A C49A C60G C61U
The yeast fitness of the first is lower: ≤ 0.5 for the first, 0.522 for the second.

Going from A15U C33G G50A to A14C U16A C24U U53C C60G, the yeast fitness falls from 0.625 to ≤ 0.5.

First: U7C C49A
Second: U8C G17C A42G C61A
The yeast fitness of the first is higher: 0.732 for the first, ≤ 0.5 for the second.

First: U3G C4A A40U
Second: A14G C31U C55A A70G
The yeast fitness of the first is higher: 0.547 for the first, ≤ 0.5 for the second.

First: U2C U3C C34U A40U C55U A65G
Second: C5U C62G
The yeast fitness of the first is lower: ≤ 0.5 for the first, 0.702 for the second.

Going from C4A A40U A43G A65U to A42G G50C, the yeast fitness rises from ≤ 0.5 to 0.634.

U2C A14U C61G A70G and C22U G25A G41C U54G C61U cannot be ordered by yeast fitness: ≤ 0.5 for the first, ≤ 0.5 for the second.

Compared with C5A U13G C34G C62G, G25A C49U U64C is higher in yeast fitness: ≤ 0.5 for the first, 0.782 for the second.

First: C22G A45U G48C A57C G67U
Second: U32C G50A
The yeast fitness of the first is lower: ≤ 0.5 for the first, 1.02 for the second.

Going from C24U A57C C60U G67C to G9A G48C A70C, the yeast fitness rises from ≤ 0.5 to 1.08.

First: C27G U32G
Second: U59A A70G
The yeast fitness of the first is lower: ≤ 0.5 for the first, 0.975 for the second.

G12A U16A C27G and A21U G56C U64C cannot be ordered by yeast fitness: ≤ 0.5 for the first, ≤ 0.5 for the second.

Compared with C4G U35A U54C C61G, C4A C5G C66G is lower in yeast fitness: 0.765 for the first, 0.597 for the second.

Going from C60G U64C to A21U C22U C49A, the yeast fitness falls from 0.568 to 0.56.

U7G C49U A57U and C4U C11G G41A cannot be ordered by yeast fitness: ≤ 0.5 for the first, ≤ 0.5 for the second.

U7G C11G C34U G41A G67U and C4G C34G A42U C61U C66U cannot be ordered by yeast fitness: ≤ 0.5 for the first, ≤ 0.5 for the second.

C5A G9C U47G G68U and U2A A15C U47C cannot be ordered by yeast fitness: ≤ 0.5 for the first, ≤ 0.5 for the second.

With G9C C66U the yeast fitness was 0.621.

From the RNAGym collection of RNA variant scans (doi:10.1126/science.aae0568)
